For data set [1], the target named is Death-associated protein kinase 3 (Homo sapiens) (UniProt O43293). In words: Binding affinity to wild-type human partial length DAPK3 (M1 to A277 residues) expressed in bacterial expression system assessed as remaining unbound target protein level at 1000 nM by Kinomescan method relative to control. In a few lines:
(§1)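 KINOMEscan binding panel of 468 kinases/mutants. Inhibitor was tested at a single concentration of 1 μM. Binding is reported as percent of control, defined relative to a DMSO control.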

For data set [2], the target named is Ribosomal protein S6 kinase alpha-6 (Homo sapiens) (UniProt Q9UK32). Kind of data set: Binding affinity to wild-type human partial length N-terminal RSK4 kinase domain 1 (M1 to E397 residues) expressed in mammalian expression system assessed as remaining unbound target protein level at 1000 nM by Kinomescan method relative to control. In a few lines:
as §1

In data set [3] the target is RAC-alpha serine/threonine-protein kinase (Homo sapiens) (UniProt P31749). In words: Binding affinity to wild-type human partial length AKT1 expressed in bacterial expression system assessed as remaining unbound target protein level at 1000 nM by Kinomescan method relative to control. In a few lines: (§2)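 Profiled in a KINOMEscan binding panel with the inhibitor at a single concentration of 1 μM. Binding to each kinase was read out as percent of control, relative to a DMSO control. Strong binders were defined as those with a percent control value below 1.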

Data set [4] deals with Myosin light chain kinase, smooth muscle (Homo sapiens) (UniProt Q15746). Kind of data set: Binding affinity to wild-type human full length MYLK (M854 to E1845 residues) expressed in mammalian expression system assessed as remaining unbound target protein level at 1000 nM by Kinomescan method relative to control. In a few lines:
(§3)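 KINOMEscan competition binding profile across a panel of 468 kinases and mutants, with the inhibitor tested at a single concentration of 1 μM. Binding is reported as percent of control, meaning signal relative to a DMSO control.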

Data set [5] deals with RAC-gamma serine/threonine-protein kinase (Homo sapiens) (UniProt Q9Y243). Kind of data set: Binding affinity to wild-type human partial length AKT3 expressed in bacterial expression system assessed as remaining unbound target protein level at 1000 nM by Kinomescan method relative to control. In a few lines:
as §2

The nature of data set [6]: MRT (0 to infinity) in beagle dog at 10 mg/kg, po by LC-MS/MS analysis. The note with it: in vivo. It counts as ADME, organism-based, Canis lupus familiaris.
Data set [7] has as its target Dual specificity mitogen-activated protein kinase kinase 2 (Homo sapiens) (UniProt P36507). Kind of data set: Binding affinity to wild-type human full length MEK2 (M1 to V400 residues) expressed in mammalian expression system assessed as remaining unbound target protein level at 1000 nM by Kinomescan method relative to control. In a few lines:
as §3

The target in data set [8] is Calcium/calmodulin-dependent protein kinase type 1 (Homo sapiens) (UniProt Q14012). In words: Binding affinity to wild-type human full length CAMK1 (M1 to L370 residues) expressed in bacterial expression system assessed as remaining unbound target protein level at 1000 nM by Kinomescan method relative to control. In a few lines:
(§4)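 Single-point competition binding screen across a panel of 468 kinases and mutants, with the inhibitor at 1 μM. Binding is read out as percent of a DMSO control, and targets below 1 percent control were classed as strong binders.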

Data set [9] has as its system MOLM-14. Kind of data set: Antiproliferative activity against human MOLM14 cells after 72 hrs by Celltiter-Glo assay. To be noted: MOLM-14, 72 h. It counts as functional. In a few lines: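 Cells seeded at 3000/well in 96-well plates, exposed to serially diluted compound for 72 h at 37 °C, 5% CO2. Viability read by CellTiter-Glo luminescence and normalized to DMSO control. GI50 derived from curve fit, mean of three independent measurements. Culture media: DMEM/10% FBS for adherent lines; IMDM for MV4-11 and MEC-1/2; RPMI 1640 for suspension lines and CHL.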
A general note: Cellular ATP, detected with luciferase, serves as a proxy for viable cell number.

Data set [10] concerns the target Myosin-IIIb (Homo sapiens) (UniProt Q8WXR4). Kind of data set: Binding affinity to wild-type human partial length MYO3B (M1 to D357 residues) expressed in bacterial expression system assessed as remaining unbound target protein level at 1000 nM by Kinomescan method relative to control.
Data set [11] has as its target Protein kinase C eta type (Homo sapiens) (UniProt P24723). Kind of data set: Binding affinity to wild-type human partial length PRKCH (S324 to P683 residues) expressed in bacterial expression system assessed as remaining unbound target protein level at 1000 nM by Kinomescan method relative to control.
Data set [12] concerns the target Calcium/calmodulin-dependent protein kinase type II subunit delta (Homo sapiens) (UniProt Q13557). Kind of data set: Binding affinity to wild-type human partial length CAMK2D (M1 to E329 residues) expressed in bacterial expression system assessed as remaining unbound target protein level at 1000 nM by Kinomescan method relative to control. In a few lines: as §2

Data set [13] concerns the target Mitogen-activated protein kinase kinase kinase 2 (Homo sapiens) (UniProt Q9Y2U5). In words: Binding affinity to wild-type human partial length MAP3K2 (S315 to H619 residues) expressed in mammalian expression system assessed as remaining unbound target protein level at 1000 nM by Kinomescan method relative to control. In a few lines: as §1
Data set [14] is described as follows: AUC (0 to infinity) in Sprague-Dawley rat at 20 mg/kg, po by LC-MS/MS analysis. It is filed as ADME, organism-based. On the set-up: dose 20 mg/kg, route oral, time infinity. The note with it: in vivo. In a few lines: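 Non-compartmental PK. Male SD rats 190-210 g, mice and beagle dogs acclimatized one week, fasted 12 h with water, split into iv and po groups (mice 48, rats 6, dogs 6). iv 3/3/2 mg/kg (mice/rats/dogs); po 10/20/10 mg/kg; vehicle DMSO in 5% glucose water. Blood at 2 or 5 to 720 min; plasma protein-precipitated with methanol, caffeine internal standard, LC-MS/MS.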

Data set [15] addresses Cyclin-dependent kinase 14 (Homo sapiens) (UniProt O94921). Kind of data set: Binding affinity to wild-type human full length PFTK1 (M1 to H451 residues) expressed in bacterial expression system assessed as remaining unbound target protein level at 1000 nM by Kinomescan method relative to control. Summed up:
as §3

In data set [16] the target is Serine/threonine-protein kinase 17B (Homo sapiens) (UniProt O94768). Kind of data set: Binding affinity to wild-type human full length DRAK2 (M1 to C372 residues) expressed in bacterial expression system assessed as remaining unbound target protein level at 1000 nM by Kinomescan method relative to control. Summed up: as §4
Data set [17] addresses Mitogen-activated protein kinase 6 (Homo sapiens) (UniProt Q16659). In words: Binding affinity to wild-type human partial length ERK3 (M1 to P413 residues) expressed in bacterial expression system assessed as remaining unbound target protein level at 1000 nM by Kinomescan method relative to control.
The test system of data set [18] is Tyrosine-protein kinase ABL1 (Homo sapiens), P00519 [Q252H]. Kind of data set: Binding affinity to human non-phosphorylated ABL1 Q252H mutant (S229 to K512 residues) expressed in mammalian expression system assessed as remaining unbound target protein level at 1000 nM by Kinomescan method relative to control. Summed up:
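KINOMEscan competition-binding profiling across the panel of 468 kinases and mutants, with inhibitor tested at 1 μM. Binding is expressed as percent of control, with DMSO as the reference control.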

Data set [19] deals with Platelet-derived growth factor receptor alpha (Homo sapiens) (UniProt P16234). Kind of data set: Binding affinity to wild-type human partial length PDGFRA (V575 to D1002 residues) expressed in mammalian expression system assessed as remaining unbound target protein level at 1000 nM by Kinomescan method relative to control.

Molecules are shown by their SMILES.

Chain of Serine/threonine-protein kinase 17B (Homo sapiens) (O94768 whole entry, the tested form may be a part): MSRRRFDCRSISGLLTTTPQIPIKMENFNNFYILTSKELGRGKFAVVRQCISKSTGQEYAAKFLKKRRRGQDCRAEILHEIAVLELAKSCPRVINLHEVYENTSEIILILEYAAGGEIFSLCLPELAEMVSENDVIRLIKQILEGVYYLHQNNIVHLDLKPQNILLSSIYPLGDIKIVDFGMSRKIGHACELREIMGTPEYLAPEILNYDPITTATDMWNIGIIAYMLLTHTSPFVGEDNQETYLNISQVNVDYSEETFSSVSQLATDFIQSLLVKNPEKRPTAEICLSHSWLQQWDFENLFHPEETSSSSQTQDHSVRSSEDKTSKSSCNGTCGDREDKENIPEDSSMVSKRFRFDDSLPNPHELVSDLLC
Chain of RAC-alpha serine/threonine-protein kinase (Homo sapiens) (P31749 whole entry): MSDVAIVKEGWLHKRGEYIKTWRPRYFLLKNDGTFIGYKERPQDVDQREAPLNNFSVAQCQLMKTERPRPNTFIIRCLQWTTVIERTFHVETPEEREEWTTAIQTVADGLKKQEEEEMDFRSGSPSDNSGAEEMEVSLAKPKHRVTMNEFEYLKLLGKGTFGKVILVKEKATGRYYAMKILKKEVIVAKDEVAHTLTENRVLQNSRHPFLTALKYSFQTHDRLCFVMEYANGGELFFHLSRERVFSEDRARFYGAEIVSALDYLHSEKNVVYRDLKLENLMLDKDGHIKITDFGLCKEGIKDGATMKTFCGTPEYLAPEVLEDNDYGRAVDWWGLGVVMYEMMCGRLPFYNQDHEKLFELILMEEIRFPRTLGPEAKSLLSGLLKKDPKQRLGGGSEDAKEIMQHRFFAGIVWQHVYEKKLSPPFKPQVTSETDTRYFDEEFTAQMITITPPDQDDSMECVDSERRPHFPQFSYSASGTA
Chain of Death-associated protein kinase 3 (Homo sapiens) (O43293 whole entry, looked up, the tested form may be a part): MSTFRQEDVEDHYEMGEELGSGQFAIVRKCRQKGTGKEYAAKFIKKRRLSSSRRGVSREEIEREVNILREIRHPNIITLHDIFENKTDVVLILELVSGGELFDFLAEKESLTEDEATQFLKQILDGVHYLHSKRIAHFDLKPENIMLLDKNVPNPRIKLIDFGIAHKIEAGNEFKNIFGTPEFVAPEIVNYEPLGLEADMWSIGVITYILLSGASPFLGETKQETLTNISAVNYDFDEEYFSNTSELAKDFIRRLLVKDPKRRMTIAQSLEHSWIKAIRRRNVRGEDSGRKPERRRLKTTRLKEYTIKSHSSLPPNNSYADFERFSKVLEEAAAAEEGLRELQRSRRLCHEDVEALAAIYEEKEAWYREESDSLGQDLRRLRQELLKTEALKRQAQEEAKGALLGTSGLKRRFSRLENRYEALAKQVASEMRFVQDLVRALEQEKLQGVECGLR
Chain of Myosin light chain kinase, smooth muscle (Homo sapiens) (Q15746 whole entry, the tested form may be a part): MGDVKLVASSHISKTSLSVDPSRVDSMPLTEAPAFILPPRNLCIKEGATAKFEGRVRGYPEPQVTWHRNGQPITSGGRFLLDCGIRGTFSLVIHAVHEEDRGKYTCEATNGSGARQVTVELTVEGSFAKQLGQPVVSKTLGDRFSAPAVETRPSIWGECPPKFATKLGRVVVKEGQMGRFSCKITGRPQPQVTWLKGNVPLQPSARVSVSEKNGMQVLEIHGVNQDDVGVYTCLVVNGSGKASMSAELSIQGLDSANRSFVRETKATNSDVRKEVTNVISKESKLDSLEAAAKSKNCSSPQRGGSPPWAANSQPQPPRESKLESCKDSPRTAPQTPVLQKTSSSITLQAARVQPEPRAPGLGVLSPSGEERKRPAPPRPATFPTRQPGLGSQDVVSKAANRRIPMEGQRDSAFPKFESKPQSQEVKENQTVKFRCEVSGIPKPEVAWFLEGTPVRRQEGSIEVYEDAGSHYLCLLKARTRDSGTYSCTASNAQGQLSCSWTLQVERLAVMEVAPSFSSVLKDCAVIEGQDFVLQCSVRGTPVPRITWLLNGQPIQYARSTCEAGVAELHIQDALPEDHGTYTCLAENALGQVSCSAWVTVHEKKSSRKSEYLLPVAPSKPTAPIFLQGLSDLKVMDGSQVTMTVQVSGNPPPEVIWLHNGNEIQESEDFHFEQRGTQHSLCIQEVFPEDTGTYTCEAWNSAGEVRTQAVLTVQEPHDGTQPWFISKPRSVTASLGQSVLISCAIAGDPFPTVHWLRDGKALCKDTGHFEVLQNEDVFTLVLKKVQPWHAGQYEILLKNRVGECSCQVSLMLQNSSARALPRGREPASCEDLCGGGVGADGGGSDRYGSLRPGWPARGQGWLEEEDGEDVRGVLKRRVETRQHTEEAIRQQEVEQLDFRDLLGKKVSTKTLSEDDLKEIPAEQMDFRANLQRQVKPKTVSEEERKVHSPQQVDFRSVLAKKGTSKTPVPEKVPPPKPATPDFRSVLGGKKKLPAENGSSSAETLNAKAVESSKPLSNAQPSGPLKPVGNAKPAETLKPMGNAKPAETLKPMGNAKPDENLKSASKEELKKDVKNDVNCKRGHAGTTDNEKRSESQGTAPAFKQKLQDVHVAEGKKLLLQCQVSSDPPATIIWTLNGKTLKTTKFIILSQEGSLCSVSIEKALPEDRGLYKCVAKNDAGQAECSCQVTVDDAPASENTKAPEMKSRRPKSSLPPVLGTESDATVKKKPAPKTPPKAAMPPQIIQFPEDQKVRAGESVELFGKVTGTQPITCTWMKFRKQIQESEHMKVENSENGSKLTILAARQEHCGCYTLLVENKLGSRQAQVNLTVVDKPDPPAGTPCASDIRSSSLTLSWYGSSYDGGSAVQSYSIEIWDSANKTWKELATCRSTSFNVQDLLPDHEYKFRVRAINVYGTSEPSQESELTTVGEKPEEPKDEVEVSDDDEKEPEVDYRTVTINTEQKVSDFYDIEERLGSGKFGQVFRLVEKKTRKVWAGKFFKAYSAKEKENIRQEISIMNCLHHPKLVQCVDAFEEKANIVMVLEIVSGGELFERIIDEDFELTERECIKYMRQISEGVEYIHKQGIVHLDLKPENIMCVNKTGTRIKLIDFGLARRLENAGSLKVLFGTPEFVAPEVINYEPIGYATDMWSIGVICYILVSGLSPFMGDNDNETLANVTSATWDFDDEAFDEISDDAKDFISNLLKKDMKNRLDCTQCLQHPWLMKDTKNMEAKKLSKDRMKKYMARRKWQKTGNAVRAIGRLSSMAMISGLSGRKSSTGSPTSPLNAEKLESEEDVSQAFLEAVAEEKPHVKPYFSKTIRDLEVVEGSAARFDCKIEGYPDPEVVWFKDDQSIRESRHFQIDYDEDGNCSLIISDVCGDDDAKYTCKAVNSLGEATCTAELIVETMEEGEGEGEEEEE
Chain of Mitogen-activated protein kinase kinase kinase 2 (Homo sapiens) (Q9Y2U5 whole entry, the tested form may be a part): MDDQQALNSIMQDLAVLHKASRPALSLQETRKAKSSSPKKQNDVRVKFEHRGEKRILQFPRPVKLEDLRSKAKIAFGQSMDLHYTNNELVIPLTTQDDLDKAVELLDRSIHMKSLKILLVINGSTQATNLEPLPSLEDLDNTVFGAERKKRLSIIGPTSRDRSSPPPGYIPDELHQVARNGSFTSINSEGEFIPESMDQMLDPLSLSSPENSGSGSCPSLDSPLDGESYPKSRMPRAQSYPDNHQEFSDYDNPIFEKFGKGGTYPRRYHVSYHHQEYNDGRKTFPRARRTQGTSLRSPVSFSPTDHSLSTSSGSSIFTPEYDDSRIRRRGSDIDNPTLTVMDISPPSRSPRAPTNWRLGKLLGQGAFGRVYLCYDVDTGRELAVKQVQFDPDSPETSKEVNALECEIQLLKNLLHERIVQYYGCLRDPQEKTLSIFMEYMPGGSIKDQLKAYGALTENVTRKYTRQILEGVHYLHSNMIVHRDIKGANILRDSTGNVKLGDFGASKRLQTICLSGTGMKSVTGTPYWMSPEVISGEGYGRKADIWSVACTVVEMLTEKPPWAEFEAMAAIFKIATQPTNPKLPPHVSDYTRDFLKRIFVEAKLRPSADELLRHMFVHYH
Chain of Platelet-derived growth factor receptor alpha (Homo sapiens) (P16234 whole entry, the tested form may be a part): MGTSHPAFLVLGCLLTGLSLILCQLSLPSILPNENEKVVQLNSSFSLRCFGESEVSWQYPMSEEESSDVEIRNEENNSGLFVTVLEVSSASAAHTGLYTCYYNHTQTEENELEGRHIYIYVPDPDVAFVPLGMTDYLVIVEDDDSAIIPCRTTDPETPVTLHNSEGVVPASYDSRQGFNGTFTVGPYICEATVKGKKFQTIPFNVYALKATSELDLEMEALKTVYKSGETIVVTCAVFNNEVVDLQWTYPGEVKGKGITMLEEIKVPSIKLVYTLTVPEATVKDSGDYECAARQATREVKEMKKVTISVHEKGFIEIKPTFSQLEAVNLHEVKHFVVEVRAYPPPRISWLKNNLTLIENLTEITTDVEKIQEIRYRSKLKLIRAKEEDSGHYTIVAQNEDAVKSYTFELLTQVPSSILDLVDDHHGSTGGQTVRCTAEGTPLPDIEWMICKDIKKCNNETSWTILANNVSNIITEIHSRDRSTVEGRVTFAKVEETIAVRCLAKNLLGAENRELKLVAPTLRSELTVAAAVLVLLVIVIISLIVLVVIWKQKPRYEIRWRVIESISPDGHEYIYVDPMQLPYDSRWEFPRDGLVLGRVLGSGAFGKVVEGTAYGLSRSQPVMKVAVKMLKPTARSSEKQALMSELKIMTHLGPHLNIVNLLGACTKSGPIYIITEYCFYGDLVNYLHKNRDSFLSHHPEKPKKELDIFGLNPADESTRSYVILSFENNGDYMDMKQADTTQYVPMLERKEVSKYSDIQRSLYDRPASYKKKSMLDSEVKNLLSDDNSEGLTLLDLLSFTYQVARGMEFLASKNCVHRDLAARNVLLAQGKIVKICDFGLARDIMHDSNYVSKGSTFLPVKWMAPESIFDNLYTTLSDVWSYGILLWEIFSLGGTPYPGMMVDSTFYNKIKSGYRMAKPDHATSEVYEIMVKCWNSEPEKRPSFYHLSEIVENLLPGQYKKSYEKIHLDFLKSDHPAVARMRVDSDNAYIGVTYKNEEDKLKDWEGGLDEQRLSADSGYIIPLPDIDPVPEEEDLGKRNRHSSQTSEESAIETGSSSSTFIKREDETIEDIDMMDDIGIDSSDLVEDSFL

What is called MRT inf is the average time that molecules of a dose stay in the body. Usually GI50 stands for the concentration that inhibits growth by half. In general, AUC(0-inf) refers to total exposure, with the tail of the curve extrapolated. A high value points to high exposure. Take `COCCN[C@H]1CC[C@H](Nc2cc(-c3csc(NCC4(C#N)CCOCC4)n3)c(Cl)cn2)CC1`: the Activity in data set [1] worked out at 63%; in [2], 94%; in data set [3], 92%; in data set [4], 71%; in data set [5], 100%; in [7], 95%. For the same molecule, the Activity was 89% in data set [8]; 82% in data set [10]; 98% in data set [11]; 83% in data set [12]; 74% in data set [13]; 80% in data set [15]. The Activity in data set [16] amounted to 89%; in data set [17], 88%; in [18], 97%; in data set [19], 100%. Further, the MRT inf in [6] came out at 29.2 h. The same molecule returned a GI50 in [9] of 1.1 nM. Moreover, the AUC(0-inf) in [14] stood at 1990 ng·h/mL.

(Values after ChEMBL document CHEMBL4261600 (Eur J Med Chem, 2018).)
